Assay results published in PubChem BioAssay AID504516 (Sanford-Burnham Center for Chemical Genomics, 2011).
Active and inactive are the calls of the source.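 How the source made its calls: active means IC50 at or below 20 µM; inactive means the rest.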

Each compound was assayed on Jurkat NF-kB luciferase, PMA/ionomycin, luminescence 16 h (assay: inhibitors of PMA/ionomycin-driven NF-kB luciferase in Jurkat – cell-based, luminescence, counter-screen for B-cell antigen receptor NF-kB inhibitors, SAR follow-up (AID 504516)).
Procedure, shortened: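 Detection: SteadyGlo luminescence | System: Jurkat NF-kB luciferase reporter cells | Quantity: 8000 reporter cells per well | Doses: Test compounds in dose-response series | Timing: 1 h compound pre-incubation, 16 h agonist exposure, 37 °C | Control set: DMSO-only and no-agonist wells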
`CCNC(=O)CCc1nc(-c2ccc(C(C)(C)C)cc2)no1` was tested, and the IC50 was > 79 µM (inactive).
With `CNC(=O)CCc1nc(-c2ccc(C(C)(C)C)cc2)no1` the IC50 was > 79 µM (inactive).
`CCOc1ccccc1-c1nc(CSCC(=O)NC2CC2)c(C)o1` was tested, and the IC50 was > 79 µM (inactive).
`CCNC(=O)CCc1nc(-c2ccccc2C)no1` was tested, and the IC50 was > 79 µM (inactive).
For `CCOc1ccccc1-c1nc(CSCC(=O)O)c(C)o1`, the IC50 was > 79 µM (inactive).
In the case of `CCOc1ccc(-c2nc(CSCC(=O)NCC3CC3)c(C)o2)cc1`, the IC50 is reported as 20.9 µM (inactive).
With `COc1ccc(C(=O)Nc2ccc3[nH]c(-c4cccc(OC)c4)cc(=O)c3c2)cc1` the IC50 was > 79 µM (inactive).
With `CCC(C)NC(=O)CCc1nc(-c2ccccc2)no1` (stereo not drawn) the IC50 was > 79 µM (inactive).
With `COc1cccc(-c2cc(=O)c3cc(NC(=O)c4ccc(N(C)C)cc4)ccc3[nH]2)c1` the IC50 was > 79 µM (inactive).
With `CCOC(=O)CC(NC(=O)c1ccc(Br)cc1)c1ccc(F)c([N+](=O)[O-])c1` (stereo not drawn) the IC50 was 42.7 µM (inactive).
In the case of `CCNC(=O)CCc1nc(-c2ccccc2Cl)no1`, the IC50 is reported as > 79 µM (inactive).
For `CCCCc1ccc(-c2noc(CCC(=O)NC(C)CC)n2)cc1` (stereo not drawn), the IC50 was 0.41 µM.
`CCc1ccc(-c2nc(CSCC(=O)NCc3ccco3)c(C)o2)cc1` was tested, and the IC50 was > 79 µM (inactive).
In the case of `CCC(C)NC(=O)CCc1nc(-c2ccc(C(C)C)cc2)no1` (stereo not drawn), the IC50 is reported as > 79 µM (inactive).
In the case of `CCOc1ccc(-c2nc(CSCC(=O)N3CCOCC3)c(C)o2)cc1`, the IC50 is reported as > 79 µM (inactive).
`CC(C)(C)c1ccc(-c2noc(CCC(=O)NC3CCC3)n2)cc1` was tested, and the IC50 was 0.94 µM.
For `CCOc1cccc(-c2nc(CSCC(=O)NC3CC3)c(C)o2)c1`, the IC50 was > 79 µM (inactive).
In the case of `Cc1oc(-c2ccc(OC(F)(F)F)cc2)nc1CSCC(=O)NC1CC1`, the IC50 is reported as > 79 µM (inactive).
For `CNC(=O)CCc1nc(-c2ccc(C(C)C)cc2)no1`, the IC50 was > 79 µM (inactive).
In the case of `CCNC(=O)CCc1nc(-c2c(Cl)cccc2Cl)no1`, the IC50 is reported as > 79 µM (inactive).
For `CCCCOc1ccc(-c2nc(CSCC(=O)NC3CC3)c(C)o2)cc1`, the IC50 was > 79 µM (inactive).
For `CCNC(=O)CCc1nc(-c2ccc(CC)cc2)no1`, the IC50 was > 79 µM (inactive).
For `CCOc1ccc(-c2nc(CSCC(=O)NC)c(C)o2)cc1`, the IC50 was > 79 µM (inactive).
In the case of `CNC(=O)CCc1nc(-c2ccccc2)no1`, the IC50 is reported as > 79 µM (inactive).
In the case of `Cc1ccc(-c2nc(CSCC(=O)NC3CC3)c(C)o2)cc1`, the IC50 is reported as > 79 µM (inactive).
With `CCCOc1ccc(-c2nc(CSCC(=O)O)c(C)o2)cc1` the IC50 was < 0.15 µM.
`Cc1oc(-c2ccccc2)nc1CSCC(=O)NCc1ccco1` was tested, and the IC50 was > 79 µM (inactive).
With `COC(=O)CCc1nc(-c2ccc(C(C)(C)C)cc2)no1` the IC50 was < 0.16 µM.
For `CCOc1ccc(-c2nc(CSCC(=O)NC3CC3)c(-c3ccccc3)o2)cc1`, the IC50 was 54.6 µM (inactive).
In the case of `CCc1ccc(-c2nc(CSCC(=O)NC3CC3)c(-c3ccccc3)o2)cc1`, the IC50 is reported as 72.8 µM (inactive).
`CCCCc1ccc(-c2noc(CCC(=O)NC(C)(C)C)n2)cc1` showed an IC50 of 1.62 µM.
`CCCOc1ccc(-c2nc(CSCC(=O)NC3CC3)c(C)o2)cc1` was tested, and the IC50 was > 79 µM (inactive).
`CCc1ccc(-c2noc(CCC(=O)NC(C)CC)n2)cc1` (stereo not drawn) was tested, and the IC50 was > 79 µM (inactive).
With `CCOc1ccc(-c2nc(CSCC(=O)N(C)C)c(C)o2)cc1` the IC50 was > 79 µM (inactive).
With `CC(C)(C)NC(=O)CCc1nc(-c2ccccc2)no1` the IC50 was > 79 µM (inactive).
`COc1cccc(-c2cc(=O)c3cc(NC(=O)c4ccccc4)ccc3[nH]2)c1` was tested, and the IC50 was > 79 µM (inactive).
With `CCC(C)NC(=O)CCc1nc(-c2ccc(C(C)(C)C)cc2)no1` (stereo not drawn) the IC50 was > 79 µM (inactive).
With `Cc1oc(-c2ccccc2)nc1CSCC(=O)NC1CC1` the IC50 was > 79 µM (inactive).
In the case of `CC(C)(C)c1ccc(-c2noc(CCC(N)=O)n2)cc1`, the IC50 is reported as 0.19 µM.
For `CCOc1ccc(-c2nc(CSCC(=O)NC3CCC3)c(C)o2)cc1`, the IC50 was 26.4 µM (inactive).
With `CCNC(=O)CCc1nc(-c2ccccc2)no1` the IC50 was > 79 µM (inactive).
With `Cc1ccc(-c2nc(CSCC(=O)NCc3ccco3)c(C)o2)cc1` the IC50 was > 79 µM (inactive).
For `CN(C)C(=O)CCc1nc(-c2ccc(C(C)(C)C)cc2)no1`, the IC50 was 71.3 µM (inactive).
For `Cc1oc(-c2ccc(C(F)(F)F)cc2)nc1CSCC(=O)NC1CC1`, the IC50 was > 79 µM (inactive).
With `CCCCOc1ccc(-c2nc(CSCC(=O)O)c(C)o2)cc1` the IC50 was < 0.15 µM.
With `O=C(O)CCc1nc(-c2ccccc2)no1` the IC50 was > 79 µM (inactive).
For `CCOc1ccc(-c2nc(CSCC(=O)NC3CC3)c(C)o2)cc1`, the IC50 was > 79 µM (inactive).
Work on `CCOc1ccc(-c2nc(CSCC(=O)NC(C)(C)C)c(C)o2)cc1` yielded an IC50 of 10.8 µM.
With `CCNC(=O)CCc1nc(-c2ccc(OCC)cc2)no1` the IC50 was > 79 µM (inactive).
Compound `CCCCc1ccc(-c2noc(CCC(=O)NC3CC3)n2)cc1` has an IC50 of 1.25 µM.
In the case of `CCc1ccc(-c2noc(CCC(=O)NC(C)(C)C)n2)cc1`, the IC50 is reported as > 79 µM (inactive).
For `O=C(CCc1nc(-c2ccccc2)no1)NC1CC1`, the IC50 was > 79 µM (inactive).
`CCNC(=O)CCc1nc(-c2cccc(OC)c2)no1` was tested, and the IC50 was > 79 µM (inactive).
In the case of `CCNC(=O)CCc1nc(-c2cccc(F)c2)no1`, the IC50 is reported as > 79 µM (inactive).
`C#CCNC(=O)CSCc1nc(-c2ccc(OCC)cc2)oc1C` was tested, and the IC50 was > 79 µM (inactive).
For `CCCCc1ccc(-c2noc(CCC(=O)NCC)n2)cc1`, the IC50 was > 79 µM (inactive).
`CC(C)c1ccc(-c2noc(CCC(=O)NC(C)(C)C)n2)cc1` showed an IC50 of 15.2 µM.
For `CCc1ccc(-c2noc(CCC(=O)NC)n2)cc1`, the IC50 was > 79 µM (inactive).
With `CCc1ccc(-c2noc(CCC(=O)NC3CC3)n2)cc1` the IC50 was > 79 µM (inactive).
Compound `CCOc1ccc(-c2noc(CCC(=O)O)n2)cc1` has an IC50 of 9.25 µM.
In the case of `CCNC(=O)CCc1nc(-c2ccc(C(C)C)cc2)no1`, the IC50 is reported as > 79 µM (inactive).
Work on `Cc1oc(-c2ccc(OC(F)(F)F)cc2)nc1CSCC(=O)O` yielded an IC50 of 0.22 µM.
`CCc1ccc(-c2nc(CSCC(=O)NC3CC3)c(C)o2)cc1` was tested, and the IC50 was > 79 µM (inactive).
In the case of `CCCCc1ccc(-c2noc(CCC(=O)NC)n2)cc1`, the IC50 is reported as > 79 µM (inactive).
In the case of `COc1ccc(-c2nc(CSCC(=O)NCc3ccco3)c(C)o2)cc1`, the IC50 is reported as > 79 µM (inactive).
For `CCOc1ccc(-c2nc(CSCC(N)=O)c(C)o2)cc1`, the IC50 was > 79 µM (inactive).
For `CCCOc1ccc(-c2nc(CSCC(=O)NCc3ccco3)c(C)o2)cc1`, the IC50 was > 79 µM (inactive).
With `CC(C)(C)c1ccc(-c2noc(CCC(=O)O)n2)cc1` the IC50 was 0.2 µM.
With `Cc1oc(-c2ccc(C(F)(F)F)cc2)nc1CSCC(=O)O` the IC50 was 0.52 µM.
For `CCOc1ccc(-c2nc(CSCC(=O)O)c(C)o2)cc1`, the IC50 was < 0.15 µM.
`CC(C)c1ccc(-c2noc(CCC(=O)NC3CC3)n2)cc1` was tested, and the IC50 was > 79 µM (inactive).
For `CCCCOc1ccc(-c2nc(CSCC(=O)NCc3ccco3)c(C)o2)cc1`, the IC50 was > 79 µM (inactive).
`CC(C)Nc1ccc(C(CC(=O)O)NC(=O)c2ccccc2)cc1[N+](=O)[O-]` (stereo not drawn) was tested, and the IC50 was > 79 µM (inactive).
In the case of `COc1ccc(-c2nc(CSCC(=O)NC3CC3)c(C)o2)cc1`, the IC50 is reported as > 79 µM (inactive).
For `CCNC(=O)CCc1nc(-c2cccc(C)c2)no1`, the IC50 was > 79 µM (inactive).
With `CCOc1ccc(-c2nc(CSCC(=O)NCc3ccco3)c(C)o2)cc1` the IC50 was 25.4 µM (inactive).
`CC(C)(C)c1ccc(-c2noc(CCC(=O)NC3CC3)n2)cc1` was tested, and the IC50 was 58.7 µM (inactive).
In the case of `CCN(CC)C(=O)CCc1nc(-c2ccc(C(C)(C)C)cc2)no1`, the IC50 is reported as 16.4 µM.
